{"data": "Measured values pooled from the literature", "note": "Protocols differ between the studies behind these lines."}
{"SMILES": "O=C(O)CN1C(=O)/C(=C/c2ccc(-c3ccc(N(c4ccccc4)c4ccccc4)cc3)cc2)NC1=S", "organism": "Staphylococcus aureus", "test": "microbial killing, broth dilution", "system": "ATCC43300", "endpoint": "MBC", "value": "3.9 µg/mL"}
{"SMILES": "Cc1ccc2nc(-n3nc(CC(C)C)c4c3-c3ccccc3C4=O)sc2c1", "organism": "Staphylococcus aureus", "test": "microbial growth, well diffusion", "system": "NCIM5021", "conditions": "1000 µg/mL", "endpoint": "inhibition zone", "value": "14 mm"}
{"SMILES": "Cc1ccc(C(C)C)cc1OS(=O)(=O)c1ccccc1", "organism": "Escherichia coli", "test": "microbial growth, broth dilution", "system": "ATCC25922", "endpoint": "IC50", "value": "113 µg/mL"}
{"SMILES": "O=C(O)c1cn(C2CC2)c2cc(N3CCNCC3)c(F)cc2c1=O", "organism": "Staphylococcus aureus", "test": "microbial growth", "system": "NCTC8325", "endpoint": "MIC", "value": "0.75 µM"}
{"SMILES": "O=C(O)c1ccc(-n2cc(COC3=CC(=O)c4ccccc4C3=O)nn2)cc1", "organism": "Escherichia coli", "test": "microbial growth, broth dilution", "system": "ATCC25922", "endpoint": "IC50", "value": "22.6 µg/mL"}
{"SMILES": "CC(C)c1nn(-c2nc3ccc(Cl)cc3s2)c2c1C(=O)c1ccccc1-2", "organism": "Staphylococcus aureus", "test": "microbial growth, well diffusion", "system": "NCIM5021", "conditions": "250 µg/mL", "endpoint": "inhibition zone", "value": "11 mm"}
{"SMILES": "O=C1NC(=S)S/C1=C\\c1c2ccccc2c(-c2ccc(N(c3ccccc3)c3ccccc3)cc2)c2ccccc12", "organism": "Micrococcus luteus", "test": "microbial killing, broth dilution", "system": "ATCC10240", "endpoint": "MBC", "value": "> 1000 µg/mL"}
{"SMILES": "COc1ccc2nc(-n3nc(CC(C)C)c4c3-c3ccccc3C4=O)sc2c1", "organism": "Staphylococcus aureus", "test": "microbial growth, well diffusion", "system": "NCIM5021", "conditions": "250 µg/mL", "endpoint": "inhibition zone", "value": "12 mm"}
{"SMILES": "O=C1NC(=S)N/C1=C\\c1c2ccccc2c(-c2ccc(N(c3ccccc3)c3ccccc3)cc2)c2ccccc12", "organism": "Micrococcus luteus", "test": "microbial killing, broth dilution", "system": "ATCC10240", "endpoint": "MBC", "value": "> 1000 µg/mL"}
{"SMILES": "Cc1ccc(C(C)C)cc1OCc1cn(-c2ccc(F)cc2)nn1", "organism": "Escherichia coli", "test": "microbial growth, broth dilution", "system": "ATCC25922", "endpoint": "IC50", "value": "1580 µg/mL"}
{"SMILES": "CO[C@@H](C(=O)N1Cc2[nH]nc(NC(=O)c3ccc(N4CCN(C)CC4)cc3)c2C1)c1ccccc1", "organism": "Staphylococcus aureus", "test": "microbial growth", "system": "NCTC8325", "endpoint": "MIC", "value": "> 30 µM"}
{"SMILES": "O=C1C=C(OCc2cn(-c3ccc(F)cc3)nn2)C(=O)c2ccccc21", "organism": "Escherichia coli", "test": "microbial growth, broth dilution", "system": "ATCC25922", "endpoint": "IC50", "value": "165 µg/mL"}
{"SMILES": "Cc1nn(-c2nc3ccc(Br)cc3s2)c2c1C(=O)c1ccccc1-2", "organism": "Staphylococcus aureus", "test": "microbial growth, well diffusion", "system": "NCIM5021", "conditions": "125 µg/mL", "endpoint": "inhibition zone", "value": "10 mm"}
{"SMILES": "O=C1NC(=S)N/C1=C\\c1ccc(-c2ccc(N(c3ccccc3)c3ccccc3)cc2)c2ccccc12", "organism": "Staphylococcus aureus", "test": "microbial killing, broth dilution", "system": "ATCC6538", "endpoint": "MBC", "value": "> 1000 µg/mL"}
{"SMILES": "C=CC(=O)Nc1cc2c(Nc3ccc(F)c(Cl)c3)ncnc2cc1OCCCN1CCOCC1", "organism": "Staphylococcus aureus", "test": "microbial growth", "system": "NCTC8325", "endpoint": "MIC", "value": "> 30 µM"}
{"SMILES": "Cc1nn(-c2nc3ccccc3s2)c2c1C(=O)c1ccccc1-2", "organism": "Staphylococcus aureus", "test": "microbial growth, well diffusion", "system": "NCIM5021", "conditions": "500 µg/mL", "endpoint": "inhibition zone", "value": "11 mm"}
{"SMILES": "C=CC(=O)Nc1cccc(Oc2nc(Nc3ccc(N4CCN(C)CC4)cc3)ncc2Cl)c1", "organism": "Staphylococcus aureus", "test": "microbial growth", "system": "NCTC8325", "endpoint": "MIC", "value": "> 30 µM"}
{"SMILES": "O=C1NC(=S)N/C1=C\\c1ccc(-c2ccc(N(c3ccccc3)c3ccccc3)cc2)cc1", "organism": "Micrococcus luteus", "test": "microbial killing, broth dilution", "system": "ATCC10240", "endpoint": "MBC", "value": "> 1000 µg/mL"}
{"SMILES": "N#CC(=C(/N)Sc1ccccc1N)/C(C#N)=C(\\N)Sc1ccccc1N", "organism": "Staphylococcus aureus", "test": "microbial growth", "system": "NCTC8325", "endpoint": "MIC", "value": "> 30 µM"}
{"SMILES": "O=C1C=C(OCc2cn(-c3ccc(Cl)cc3)nn2)C(=O)c2ccccc21", "organism": "Escherichia coli", "test": "microbial growth, broth dilution", "system": "ATCC25922", "endpoint": "IC50", "value": "306 µg/mL"}
{"SMILES": "Cc1nn(-c2nc3ccc(Cl)cc3s2)c2c1C(=O)c1ccccc1-2", "organism": "Staphylococcus aureus", "test": "microbial growth, well diffusion", "system": "NCIM5021", "conditions": "1000 µg/mL", "endpoint": "inhibition zone", "value": "11 mm"}
{"SMILES": "O=C(O)CN1C(=O)/C(=C/c2ccc(-c3ccc(N(c4ccccc4)c4ccccc4)cc3)cc2)SC1=S", "organism": "Staphylococcus aureus", "test": "microbial killing, broth dilution", "system": "ATCC25923", "endpoint": "MBC", "value": "31.3 µg/mL"}
{"SMILES": "Cc1ccc(C(C)C)cc1OCc1cn(-c2ccc(C(=O)O)cc2)nn1", "organism": "Escherichia coli", "test": "microbial growth, broth dilution", "system": "ATCC25922", "endpoint": "IC50", "value": "15.3 µg/mL"}
{"SMILES": "Cn1c(=O)c(F)c(Nc2ccc(I)cc2F)c2c(=O)n(C[C@@H](O)CO)cnc21", "organism": "Staphylococcus aureus", "test": "microbial growth", "system": "NCTC8325", "endpoint": "MIC", "value": "> 30 µM"}
{"SMILES": "Cc1ccc2nc(-n3nc(C)c4c3-c3ccccc3C4=O)sc2c1", "organism": "Staphylococcus aureus", "test": "microbial growth, well diffusion", "system": "NCIM5021", "conditions": "1000 µg/mL", "endpoint": "inhibition zone", "value": "12 mm"}
{"SMILES": "Clc1ccc(Nc2nnc(Cc3ccncc3)c3ccccc23)cc1", "organism": "Staphylococcus aureus", "test": "microbial growth", "system": "NCTC8325", "endpoint": "MIC", "value": "> 30 µM"}
{"SMILES": "CC(C)Cc1nn(-c2nc3ccc(Cl)cc3s2)c2c1C(=O)c1ccccc1-2", "organism": "Staphylococcus aureus", "test": "microbial growth, well diffusion", "system": "NCIM5021", "conditions": "125 µg/mL", "endpoint": "inhibition zone", "value": "10 mm"}
{"SMILES": "O=C1NC(=S)S/C1=C\\c1ccc(-c2ccc(N(c3ccccc3)c3ccccc3)cc2)c2ccccc12", "organism": "Micrococcus luteus", "test": "microbial killing, broth dilution", "system": "ATCC10240", "endpoint": "MBC", "value": "> 1000 µg/mL"}
{"SMILES": "C#CCCC1(CCOC(=O)c2ccc(NC(=O)Nc3ccc(Cl)c(C(F)(F)F)c3)cc2)N=N1", "organism": "Staphylococcus aureus", "test": "microbial growth", "system": "NCTC8325", "endpoint": "MIC", "value": "1 µM"}
